Test results: ChEMBL document CHEMBL4043279 (Bioorg Med Chem Lett, 2017)
Activity calls are given as the source filed them. The calls are words filed in the database; no cut-off is given here.

Experiments:
[1] = tested on: PC-3; test: Antiproliferative activity against human PC3 cells treated for 24 hrs measured after 72 hrs by MTT assay; assay type: functional, cell-based
[2] = tested on: HepG2; test: Antiproliferative activity against human HepG2 cells treated for 24 hrs measured after 72 hrs by MTT assay; assay type: functional, cell-based
[3] = tested on: THP-1; test: Antiproliferative activity against human THP1 cells treated for 24 hrs measured after 72 hrs by MTT assay; assay type: functional, cell-based
[4] = tested on: HL-60; test: Antiproliferative activity against human HL60 cells treated for 24 hrs measured after 72 hrs by MTT assay; assay type: functional, cell-based
[5] = tested on: PBMC; test: Antiproliferative activity against human PBMC treated for 24 hrs measured after 72 hrs by MTT assay; assay type: cell-based
[6] = tested on: HL-60; test: Induction of apoptosis in human HL60 cells assessed as late apoptotic cells at 0.5 uM after 48 hrs by Annexin V-FITC/propidium iodide staining based flow cytometry (reference value: 1.56%); assay type: functional
Method in brief: (§1)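 HL-60 cells were treated for 48 h with vehicle alone or with 0.25, 0.5 or 1.0 μM. Cells were then stained with FITC-Annexin V and PI and analysed by two-parameter flow cytometry. Quadrants were scored as viable (LL), early apoptotic (LR), late apoptotic/necrotic (UR) and necrotic (UL). Total apoptosis was taken as early plus late.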

[7] = tested on: HL-60; test: Cell cycle arrest in human HL60 cells assessed as accumulation at S-phase at 0.5 uM after 48 hrs by propidium iodide staining based flow cytometry (reference value: 25.19%); assay type: functional
[8] = tested on: HL-60; test: Induction of apoptosis in human HL60 cells assessed as necrotic cells at 0.5 uM after 48 hrs by Annexin V-FITC/propidium iodide staining based flow cytometry (reference value: 0.03%); assay type: functional; method in brief: as §1
[9] = tested on: HL-60; test: Induction of mitochondrial membrane potential loss in human HL60 cells assessed as cells with collapsed mitochondrial membrane potential at 1 uM after 48 hrs by JC-1 staining based flow cytometry (reference value: 7.81%); assay type: functional
[10] = tested on: HL-60; test: Induction of apoptosis in human HL60 cells assessed as early apoptotic cells at 0.25 uM after 48 hrs by Annexin V-FITC/propidium iodide staining based flow cytometry (reference value: 2.66%); assay type: functional; method in brief: as §1
[11] = tested on: HL-60; test: Induction of apoptosis in human HL60 cells assessed as necrotic cells at 1 uM after 48 hrs by Annexin V-FITC/propidium iodide staining based flow cytometry (reference value: 0.03%); assay type: functional; method in brief: as §1
[12] = tested on: HL-60; test: Induction of apoptosis in human HL60 cells after 48 hrs by Annexin V-FITC/propidium iodide staining based flow cytometry; assay type: functional, cell-based; method in brief: as §1
[13] = tested on: HL-60; test: Cell cycle arrest in human HL60 cells assessed as accumulation at G1-phase at 1 uM after 48 hrs by propidium iodide staining based flow cytometry (reference value: 63.21%); assay type: functional
[14] = tested on: HL-60; test: Cell cycle arrest in human HL60 cells assessed as accumulation at G2-phase at 1 uM after 48 hrs by propidium iodide staining based flow cytometry (reference value: 11.61%); assay type: functional
[15] = tested on: HL-60; test: Cell cycle arrest in human HL60 cells assessed as accumulation at S-phase at 0.25 uM after 48 hrs by propidium iodide staining based flow cytometry (reference value: 25.19%); assay type: functional
[16] = tested on: HL-60; test: Induction of apoptosis in human HL60 cells assessed as nuclear fragmentation at 0.25 to 1 uM after 48 hrs by […]; assay type: functional, cell-based
[17] = tested on: HL-60; test: Cell cycle arrest in human HL60 cells assessed as accumulation at G1-phase at 0.5 uM after 48 hrs by propidium iodide staining based flow cytometry (reference value: 63.21%); assay type: functional
[18] = tested on: HL-60; test: Induction of mitochondrial membrane potential loss in human HL60 cells assessed as cells with intact mitochondrial membrane at 0.5 uM after 48 hrs by JC-1 staining based flow cytometry (reference value: 92.17%); assay type: functional
[19] = tested on: HL-60; test: Cell cycle arrest in human HL60 cells assessed as accumulation at G2-phase at 0.25 uM after 48 hrs by propidium iodide staining based flow cytometry (reference value: 11.61%); assay type: functional
[20] = tested on: HL-60; test: Induction of apoptosis in human HL60 cells assessed as necrotic cells at 0.25 uM after 48 hrs by Annexin V-FITC/propidium iodide staining based flow cytometry (reference value: 0.03%); assay type: functional; method in brief: as §1
[21] = tested on: HL-60; test: Induction of apoptosis in human HL60 cells assessed as live cells at 0.5 uM after 48 hrs by Annexin V-FITC/propidium iodide staining based flow cytometry (reference value: 95.75%); assay type: functional; method in brief: as §1
[22] = tested on: HL-60; test: Induction of apoptosis in human HL60 cells assessed as early apoptotic cells at 1 uM after 48 hrs by Annexin V-FITC/propidium iodide staining based flow cytometry (reference value: 2.66%); assay type: functional; method in brief: as §1
[23] = tested on: HL-60; test: Cell cycle arrest in human HL60 cells assessed as accumulation at G1-phase at 0.25 uM after 48 hrs by propidium iodide staining based flow cytometry (reference value: 63.21%); assay type: functional
[24] = tested on: HL-60; test: Induction of mitochondrial membrane potential loss in human HL60 cells assessed as cells with intact mitochondrial membrane at 1 uM after 48 hrs by JC-1 staining based flow cytometry (reference value: 92.17%); assay type: functional
[25] = tested on: HL-60; test: Induction of mitochondrial membrane potential loss in human HL60 cells assessed as cells with intact mitochondrial membrane at 0.25 uM after 48 hrs by JC-1 staining based flow cytometry (reference value: 92.17%); assay type: functional
[26] = tested on: HL-60; test: Induction of mitochondrial membrane potential loss in human HL60 cells assessed as cells with collapsed mitochondrial membrane potential at 0.25 uM after 48 hrs by JC-1 staining based flow cytometry (reference value: 7.81%); assay type: functional
[27] = tested on: HL-60; test: Induction of mitochondrial membrane potential loss in human HL60 cells assessed as cells with collapsed mitochondrial membrane potential at 0.5 uM after 48 hrs by JC-1 staining based flow cytometry (reference value: 7.81%); assay type: functional
[28] = tested on: HL-60; test: Induction of mitochondrial membrane potential loss in human HL60 cells assessed as cells with collapsed mitochondrial membrane potential after 48 hrs by JC-1 staining based flow cytometry; assay type: functional, cell-based
[29] = tested on: HL-60; test: Induction of apoptosis in human HL60 cells assessed as late apoptotic cells at 0.25 uM after 48 hrs by Annexin V-FITC/propidium iodide staining based flow cytometry (reference value: 1.56%); assay type: functional; method in brief: as §1
[30] = tested on: HL-60; test: Induction of apoptosis in human HL60 cells assessed as live cells at 1 uM after 48 hrs by Annexin V-FITC/propidium iodide staining based flow cytometry (reference value: 95.75%); assay type: functional; method in brief: as §1
[31] = tested on: HL-60; test: Induction of apoptosis in human HL60 cells assessed as late apoptotic cells at 1 uM after 48 hrs by Annexin V-FITC/propidium iodide staining based flow cytometry (reference value: 1.56%); assay type: functional; method in brief: as §1
[32] = tested on: HL-60; test: Induction of apoptosis in human HL60 cells assessed as live cells at 0.25 uM after 48 hrs by Annexin V-FITC/propidium iodide staining based flow cytometry (reference value: 95.75%); assay type: functional; method in brief: as §1
[33] = tested on: HL-60; test: Induction of apoptosis in human HL60 cells assessed as early apoptotic cells at 0.5 uM after 48 hrs by Annexin V-FITC/propidium iodide staining based flow cytometry (reference value: 2.66%); assay type: functional; method in brief: as §1
[34] = tested on: HL-60; test: Cell cycle arrest in human HL60 cells assessed as accumulation at S-phase at 1 uM after 48 hrs by propidium iodide staining based flow cytometry (reference value: 25.19%); assay type: functional
[35] = tested on: HL-60; test: Induction of apoptosis in human HL60 cells assessed as chromatin condensation at 0.25 to 1 uM after 48 hrs […]; assay type: functional, cell-based
[36] = tested on: HL-60; test: Cell cycle arrest in human HL60 cells assessed as accumulation at G2-phase at 0.5 uM after 48 hrs by propidium iodide staining based flow cytometry (reference value: 11.61%); assay type: functional

SMILES: COC(=O)[C@H](Cc1ccc(N(CCCl)CCCl)cc1)NC(=O)CCC(=O)O
- IC50 [1]: > 100 µM
- IC50 [2]: 13.8 µM
- IC50 [3]: 3.84 µM
- IC50 [4]: 5.34 µM
- IC50 [5]: > 200 µM

SMILES: COC(=O)[C@H](Cc1ccc(N(CCCl)CCCl)cc1)NC(=O)CCC(=O)OCCCOCCCn1c2c(c3ccccc31)CCN1C(=O)c3ccccc3N(C)C21 (stereo partly specified)
- Activity [6]: 5.27%
- IC50 [1]: > 100 µM
- Activity [7]: 26.28%
- Activity [8]: 0.72%
- Activity [9]: 62.78%
- Activity [10]: 10.41%
- IC50 [2]: 17 µM
- Activity [11]: 0.79%
- Activity [12]: Dose-dependent effect
- Activity [13]: 45.83%
- Activity [14]: 25.99%
- Activity [15]: 24.42%
- Activity [16]: Active
- Activity [17]: 58.52%
- Activity [18]: 71.49%
- IC50 [3]: 4.05 µM
- Activity [19]: 13.19%
- Activity [20]: 0.58%
- Activity [21]: 53.71%
- Activity [22]: 57.54%
- Activity [23]: 62.39%
- Activity [24]: 37.22%
- Activity [25]: 85.67%
- Activity [26]: 14.13%
- Activity [27]: 28.51%
- Activity [28]: Dose-dependent effect
- IC50 [4]: 0.5 µM
- Activity [29]: 5.69%
- Activity [30]: 34.97%
- Activity [31]: 6.7%
- Activity [32]: 83.31%
- IC50 [5]: > 200 µM
- Activity [33]: 40.31%
- Activity [34]: 28.18%
- Activity [35]: Active
- Activity [36]: 15.19%

SMILES: CN1c2ccccc2C(=O)N2CCc3c(n(CCCCCCOC(=O)c4ccc(N(CCCl)CCCl)cc4)c4ccccc34)C21 (stereo unspecified)
- IC50 [1]: > 100 µM
- IC50 [2]: > 100 µM
- IC50 [3]: 3.92 µM
- IC50 [4]: 23.5 µM
- IC50 [5]: > 200 µM

SMILES: CN1c2ccccc2C(=O)N2CCc3c(n(CCCOC(=O)c4ccc(N(CCCl)CCCl)cc4)c4ccccc34)C21 (stereo unspecified)
- IC50 [1]: > 100 µM
- IC50 [2]: > 100 µM
- IC50 [3]: 6.6 µM
- IC50 [4]: 30.9 µM
- IC50 [5]: > 200 µM

SMILES: CN1c2ccccc2C(=O)N2CCc3c(n(CCCOCCCO)c4ccccc34)C21 (stereo unspecified)
- IC50 [1]: 19.9 µM
- IC50 [2]: > 100 µM
- IC50 [3]: 8.42 µM
- IC50 [4]: 5.31 µM
- IC50 [5]: > 200 µM

SMILES: CN1c2ccccc2C(=O)N2CCc3c(n(CCCO)c4ccccc34)C21 (stereo unspecified)
- IC50 [1]: 27.3 µM
- IC50 [2]: > 100 µM
- IC50 [3]: 8.89 µM
- IC50 [4]: 6.03 µM
- IC50 [5]: > 200 µM

SMILES: COC(=O)[C@H](Cc1ccc(N(CCCl)CCCl)cc1)NC(=O)CCC(=O)OCCCn1c2c(c3ccccc31)CCN1C(=O)c3ccccc3N(C)C21 (stereo partly specified)
- IC50 [1]: > 100 µM
- IC50 [2]: > 100 µM
- IC50 [3]: 2.37 µM
- IC50 [4]: 1.12 µM
- IC50 [5]: > 200 µM

SMILES: CN1c2ccccc2C(=O)N2CCc3c(n(CCOC(=O)CCCc4ccc(N(CCCl)CCCl)cc4)c4ccccc34)C21 (stereo unspecified)
- IC50 [1]: 45.7 µM
- IC50 [2]: > 100 µM
- IC50 [3]: 4.82 µM
- IC50 [4]: 11.3 µM
- IC50 [5]: > 200 µM

SMILES: CN1c2ccccc2C(=O)N2CCc3c(n(CCCCCCO)c4ccccc34)C21 (stereo unspecified)
- IC50 [1]: 21.5 µM
- IC50 [2]: > 100 µM
- IC50 [3]: 6.97 µM
- IC50 [4]: 8.53 µM
- IC50 [5]: > 200 µM

SMILES: CN1c2ccccc2C(=O)N2CCc3c(n(CCCOCCCOC(=O)c4ccc(N(CCCl)CCCl)cc4)c4ccccc34)C21 (stereo unspecified)
- IC50 [1]: > 100 µM
- IC50 [2]: > 100 µM
- IC50 [3]: 9.29 µM
- IC50 [4]: 22.3 µM
- IC50 [5]: > 200 µM
